# Published values of several laboratories.
# Target: Mitogen-activated protein kinase kinase kinase 13 (MAP3K13, Homo sapiens, UniProt O43283)
# Residues used in one study (O43283 1-966): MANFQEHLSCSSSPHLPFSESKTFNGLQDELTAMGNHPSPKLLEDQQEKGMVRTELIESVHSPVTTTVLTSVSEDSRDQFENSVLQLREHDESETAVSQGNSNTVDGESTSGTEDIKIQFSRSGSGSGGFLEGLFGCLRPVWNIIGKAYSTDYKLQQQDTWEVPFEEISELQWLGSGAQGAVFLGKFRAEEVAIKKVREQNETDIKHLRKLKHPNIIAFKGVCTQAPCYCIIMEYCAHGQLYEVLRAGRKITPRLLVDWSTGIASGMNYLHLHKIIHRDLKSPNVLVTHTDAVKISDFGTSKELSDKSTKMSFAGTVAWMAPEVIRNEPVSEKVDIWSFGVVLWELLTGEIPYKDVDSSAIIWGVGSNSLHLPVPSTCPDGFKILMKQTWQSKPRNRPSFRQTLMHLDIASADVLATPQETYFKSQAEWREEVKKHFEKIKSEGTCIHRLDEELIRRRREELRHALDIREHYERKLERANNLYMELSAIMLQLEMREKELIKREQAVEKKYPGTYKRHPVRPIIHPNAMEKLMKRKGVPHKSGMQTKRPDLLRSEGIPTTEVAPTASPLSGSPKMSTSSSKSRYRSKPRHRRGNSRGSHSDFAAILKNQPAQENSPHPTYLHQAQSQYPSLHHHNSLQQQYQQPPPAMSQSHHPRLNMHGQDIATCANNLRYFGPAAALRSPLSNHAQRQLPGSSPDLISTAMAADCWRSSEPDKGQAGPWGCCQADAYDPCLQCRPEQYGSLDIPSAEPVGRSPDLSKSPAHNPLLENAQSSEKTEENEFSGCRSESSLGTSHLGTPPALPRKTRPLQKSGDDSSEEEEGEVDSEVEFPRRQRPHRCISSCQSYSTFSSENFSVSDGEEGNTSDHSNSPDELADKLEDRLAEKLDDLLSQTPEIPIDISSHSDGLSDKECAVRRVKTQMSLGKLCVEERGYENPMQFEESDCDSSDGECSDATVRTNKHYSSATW
Structure (SMILES),assay,conditions,remaining binding [%]
O=C(NCCCN1CCOCC1)c1ccc(Nc2nccc(-c3cc4ccccc4s3)n2)cc1,"binding, competition with immobilised ligand",1 µM,79
Cc1cnn2ncc(-c3ccnc(N(C)C)n3)c2c1,binding,1 µM,70
CO[C@@H](C)c1c(Nc2ccc([C@H](N(C)C(=O)C3CCS(=O)(=O)CC3)C(F)(F)F)cc2)cnc2cc(Cl)nn12,"cell-free assay, competition with immobilised ligand",1 µM,78
COc1ccnn2ncc(-c3ccnc(N(C)C)n3)c12,binding,1 µM,21
O=C(NC[C@@H]1[C@H]2CN(C(=O)OCc3cc(C(F)(F)F)cc(C(F)(F)F)c3)C[C@@H]12)c1ccc2[nH]nnc2c1,"cell-free assay, competition with immobilised ligand",1 µM,86
O=C(c1ccc(Nc2nccc(-c3cc4ccccc4s3)n2)cc1)N1CCC(N2CCCC2)CC1,"binding, competition with immobilised ligand",1 µM,68
O=C(Nc1c[nH]nc1C(=O)NC1CCNCC1)c1cc(F)cc(F)c1,"binding, competition with immobilised ligand",1 µM,100
FC(F)(F)Oc1cccc(-c2cnc3ccc(-c4ccncc4)nn23)c1,"cell-free assay, competition with immobilised ligand",5 µM,83
COc1cc(-c2cn(C3CCc4c(F)cccc4N(CC(F)(F)F)C3=O)nn2)ccc1-n1cnc(C)c1 (centres unmarked),"cell-free assay, competition with immobilised ligand",1 µM,75
CNC(=O)[C@@H]1CC[C@@H](n2c(-c3ccc4cnccc4c3)nc3ccc(C(=O)NCc4cccc(C(N)=O)c4)cc32)C1,"binding, competition with immobilised ligand",1 µM,100
CN(C)c1nccc(-c2cnc3ncccn23)n1,binding,1 µM,76
O=C(c1ccc(Nc2ncc(Cl)c(-c3cc4ccccc4s3)n2)cc1)N1CCC(N2CCCC2)CC1,"binding, competition with immobilised ligand",1 µM,46
Nc1ncc2c(n1)-c1c([nH]c3ccc(C#CC4CC4)cc13)CCCC2,"binding, competition with immobilised ligand",1 µM,61
CN(c1nccc(-c2cnn3ncccc23)n1)C1CC1,binding,1 µM,18
COCCOc1nc(-c2ccc(Cl)nc2)nc2c1CN(C(=O)c1ncn3ccccc13)CC2,"cell-free assay, competition with immobilised ligand",0.1 µM,87
CN(CCCC(F)(F)F)c1nccc(-c2cnn3ncccc23)n1,binding,1 µM,100
C[C@H](NC(=O)c1cnc2n1[C@](C)(Cc1ccc(C#N)cc1)C(=O)N2c1cc(Cl)c(F)c(Cl)c1)C(=O)NC1(c2ccccn2)CC1,"cell-free assay, competition with immobilised ligand",1 µM,100
COc1ncc2cc3ccccc3nc2c1C#N,"cell-free assay, competition with immobilised ligand",5 µM,92
C[C@@H]1CCN(c2nccc(-c3cnn4ncccc34)n2)C1,binding,1 µM,71
CC(=O)N1CCC(c2ccc(C(=O)NC(=N)N)cc2C(F)(F)F)CC1,"cell-free assay, competition with immobilised ligand",1 µM,100
